Reference: ChEMBL document CHEMBL1135760, “Anilinoquinazoline inhibitors of fructose 1,6-bisphosphatase bind at a novel allosteric site: synthesis, in vitro characterization, and X-ray crystallography” (J Med Chem, 2002)

Key:
[1] = molecular target: Fructose-1,6-bisphosphatase 1 (Rattus norvegicus, UniProt P19112, Q51K); assay: Concentration required for 50% Inhibition against (F16BP) Fructose-1,6-bisphosphatase in rat single mutant (Gln50Lys) enzyme using malachite green assay
In short: (§1)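 Recombinant rat liver F16BPase (wild type or Gln50Lys/Gln55His double, Gln50Lys or Gln55His single mutants), expressed in E. coli BL21(DE3) and purified, 40 ng/well. Enzyme added to substrate plus compound with no preincubation. Final buffer was 50 mM HEPES pH 7.2, 100 mM KCl, 2 mM MgCl2, 2 mM EGTA, 1 mM DTT, 500 μM fructose-1,6-bisphosphate. Incubation 40 min at room temperature. Released phosphate read at 620 nm with ammonium molybdate/malachite green. Means of ≥3 experiments. Dose-response tested up to 10 μM.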

[2] = molecular target: T1, Fructose-1,6-bisphosphatase 1 (Rattus norvegicus, UniProt P19112, Q56H); assay: Concentration required for 50% Inhibition against (F16BP) Fructose-1,6-bisphosphatase in rat single mutant (Gln55His) enzyme using malachite green assay; in short: as §1
T1 sequence (P19112 2-363 Q56H limits assumed): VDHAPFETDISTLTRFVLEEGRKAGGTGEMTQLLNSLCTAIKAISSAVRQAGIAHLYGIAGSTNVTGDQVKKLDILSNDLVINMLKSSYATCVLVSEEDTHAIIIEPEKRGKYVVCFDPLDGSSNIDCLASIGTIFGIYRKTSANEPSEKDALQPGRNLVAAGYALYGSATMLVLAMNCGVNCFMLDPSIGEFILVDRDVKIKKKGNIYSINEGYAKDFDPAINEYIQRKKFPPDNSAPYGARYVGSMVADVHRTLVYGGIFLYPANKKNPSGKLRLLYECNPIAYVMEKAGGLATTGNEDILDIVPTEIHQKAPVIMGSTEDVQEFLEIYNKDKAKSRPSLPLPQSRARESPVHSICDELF

[3] = molecular target: T2, Fructose-1,6-bisphosphatase 1 (Rattus norvegicus, UniProt P19112); assay: Concentration required for 50% Inhibition against (F16BP) Fructose-1,6-bisphosphatase in rat wild type enzyme using malachite green assay; in short: as §1
T2 sequence (P19112 whole entry): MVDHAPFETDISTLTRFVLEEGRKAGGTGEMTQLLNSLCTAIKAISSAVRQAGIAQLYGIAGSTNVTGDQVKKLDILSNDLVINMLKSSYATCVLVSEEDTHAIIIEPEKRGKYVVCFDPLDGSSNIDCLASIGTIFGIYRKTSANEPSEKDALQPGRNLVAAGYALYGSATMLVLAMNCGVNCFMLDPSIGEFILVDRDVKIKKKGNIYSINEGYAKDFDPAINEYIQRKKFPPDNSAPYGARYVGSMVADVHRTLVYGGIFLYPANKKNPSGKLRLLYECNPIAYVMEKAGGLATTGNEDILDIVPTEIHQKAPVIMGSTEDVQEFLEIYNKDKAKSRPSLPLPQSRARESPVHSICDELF

[4] = Inhibition of human recombinant wild type fructose-1,6-bisphosphatase (F16BP)
[5] = molecular target: Fructose-1,6-bisphosphatase 1 (Rattus norvegicus, UniProt P19112, Q51K/Q56H); assay: Concentration required for 50% Inhibition against (F16BP) Fructose-1,6-bisphosphatase in rat double mutant (Gln50Lys Gln55His) enzyme using malachite green assay; in short: as §1
Fructose-1,6-bisphosphatase 1 (Rattus norvegicus, UniProt P19112, Q51K/Q56H), sequence (P19112 2-363 Q51K/Q56H limits assumed): as the sequence (P19112 2-363 Q56H limits assumed) above, with Q50K counted along it

[6] = molecular target: T1, Fructose-1,6-bisphosphatase 1; assay: Concentration required for 50% Inhibition against (F16BP) Fructose-1,6-bisphosphatase in rat single mutant(Gln55His) enzyme using malachite green assay; in short: as §1

Fructose-1,6-bisphosphatase 1 (Rattus norvegicus, UniProt P19112, Q51K), sequence (P19112 2-363 Q51K limits assumed): as the sequence (P19112 2-363 Q56H limits assumed) above, with Q50K, H55Q counted along it

Row | IC50 [1] | IC50 [2] | IC50 [3] | IC50 [4] | IC50 [5] | IC50 [6] | Compound
1 | > 10 µM | 3 µM | > 10 µM | 0.93 µM | 0.52 µM | – | CCOc1cc2ncnc(Nc3cccc(-c4csc(C(N)=O)n4)c3)c2cc1OCC
2 | > 10 µM | – | > 10 µM | 0.64 µM | 0.79 µM | 3.8 µM | CCOc1cc2ncnc(Nc3cccc(-c4csc(C)n4)c3)c2cc1OCC
3 | > 10 µM | 2.9 µM | > 10 µM | – | 0.34 µM | – | CCOc1cc2ncnc(Nc3cccc(-c4csc(CO)n4)c3)c2cc1OCC
